Data on nine compounds can be found in ChEMBL document CHEMBL1145725, “Synthesis and antimicrobial activity of novel globomycin analogues” (2003).

In test [1] the test system is Enterobacter cloacae. As to the kind of experiment: Antibacterial activity against Enterobacter cloacae 846. In kind it is functional. The gist of the method:
(§1)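 MIC by agar dilution on Nutrient Agar, following the NCCLS standard dilution method for aerobically growing bacteria.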

The test system of test [2] is Enterobacter cloacae. Kind of test: Antibacterial activity against Enterobacter cloacae SANK 72690. It is filed as functional. In outline:
as §1

Test [3] concerns Escherichia coli. Kind of test: Antibacterial activity against Escherichia coli SANK 70569 (NIHJ JC-2). It is filed as functional. In outline:
as §1

For test [4], the system named is Escherichia coli. Kind of test: Antibacterial activity against Escherichia coli SANK 72290. It is filed as functional. In outline: as §1
Test [5] concerns Klebsiella pneumoniae. As to the kind of experiment: Antibacterial activity against Klebsiella pneumoniae SANK 72490. In kind it is functional. In outline: as §1
In test [6] the test system is Morganella morganii. Kind of test: Antibacterial activity against Morganella morganii SANK 72990. It is filed as functional. In outline:
as §1

For test [7], the system named is Pseudomonas aeruginosa. Kind of test: Antibacterial activity against Pseudomonas aeruginosa SANK 3719. It is filed as functional. The gist of the method:
as §1

The subject of test [8] is Pseudomonas aeruginosa. As to the kind of experiment: Antibacterial activity against Pseudomonas aeruginosa SANK 73090. In kind it is functional. The gist of the method: as §1
In test [9] the test system is Salmonella enteritidis. Kind of test: Antibacterial activity against Salmonella enteritidis SANK 72390. Conditions: Salmonella enterica. It is filed as functional, Salmonella enterica subsp. enterica serovar Enteritidis. In outline:
as §1

The subject of test [10] is Serratia marcescens. Kind of test: Antibacterial activity against Serratia marcescens SANK 72790. In kind it is functional. In outline:
as §1

For test [11], the system named is Proteus vulgaris. As to the kind of experiment: Antibacterial activity against Proteus vulgaris SANK 72890. In kind it is functional. The gist of the method:
as §1

Test [12] has as its system Pseudomonas aeruginosa. Kind of test: Antibacterial activity against Pseudomonas aeruginosa SANK 73190. It is filed as functional. The gist of the method: as §1
The subject of test [13] is Enterococcus faecalis. Kind of test: Antibacterial activity against Enterococcus faecalis SANK 71990. It is filed as functional. In outline:
as §1

Test [14] relates to Staphylococcus aureus. As to the kind of experiment: Antibacterial activity against Staphylococcus aureus SANK 70668. It is filed as functional. The gist of the method: as §1
The subject of test [15] is Staphylococcus aureus. As to the kind of experiment: Antibacterial activity against Staphylococcus aureus SANK 71790. In kind it is functional. The gist of the method:
as §1

For test [16], the system named is Staphylococcus aureus. As to the kind of experiment: Antibacterial activity against Staphylococcus aureus SANK 71890 (MRSA). It is filed as functional. The gist of the method: as §1

Converted amounts (≈) assume the structure as drawn.

Turning to `CCCCCC[C@H]1OC(=O)CNC(=O)[C@@H]([C@H](C)OC)NC(=O)[C@H](CO)NC(=O)[C@H]([C@H](C)CC)NC(=O)[C@H](CC(C)C)N(C)C(=O)[C@@H]1C`, the MIC is 12.5 µg/mL (≈ 18.7 µM) in [1]; 100 µg/mL (≈ 149 µM) in test [2]; 25 µg/mL (≈ 37.3 µM) in test [3]; 25 µg/mL (≈ 37.3 µM) in [4]; 50 µg/mL (≈ 74.6 µM) in test [5]; more than 100 µg/mL in test [6]. Further, the MIC was more than 100 µg/mL in test [7]; more than 100 µg/mL in [8]; 50 µg/mL (≈ 74.6 µM) in [9]; more than 100 µg/mL in [10]; more than 100 µg/mL in [11]; more than 100 µg/mL in [12].
For `CCCCCC[C@H]1OC(=O)CNC(=O)[C@@H]([C@@H](C)O)NC(=O)[C@H](CO)NC(=O)[C@H]([C@@H](C)CC)NC(=O)[C@H](CC(C)C)N(C)C(=O)[C@@H]1C`, the MIC in test [1], in test [2], in [3], in test [4], in test [5] and in test [6] was more than 100 µg/mL each time. Also, the MIC in test [7], in test [8], in test [9], in test [10], in test [11] and in test [12] was more than 100 µg/mL throughout.
On to `CCCCCC[C@H]1OC(=O)CNC(=O)[C@@H]([C@@H](C)O)NC(=O)[C@H](CO)NC(=O)[C@H]([C@H](C)CC)NC(=O)[C@H](CC(C)C)N(C)C(=O)[C@@H]1C`, for which the MIC in test [1] is 100 µg/mL (≈ 152 µM); in test [2], more than 100 µg/mL; in test [3], more than 100 µg/mL; in test [4] it was more than 100 µg/mL; in test [5], more than 100 µg/mL; in test [6], more than 100 µg/mL. The minimum inhibitory concentration (MIC) in test [7], in test [8], in test [9], in [10], in [11] and in test [12] was more than 100 µg/mL throughout.
With `CCCCCCCC[C@H]1OC(=O)CNC(=O)[C@H]([C@H](C)O)NC(=O)[C@H](CO)NC(=O)[C@H]([C@H](C)CC)NC(=O)[C@H](CC(C)C)N(C)C(=O)[C@@H]1C`, the MIC in [13] was determined as 100 µg/mL (≈ 146 µM); in test [1], 1.56 µg/mL (≈ 2.28 µM); in [2] it was 12.5 µg/mL (≈ 18.3 µM); in test [3], 3.13 µg/mL (≈ 4.58 µM); in [4] it was 3.13 µg/mL (≈ 4.58 µM); in [5] it was 3.13 µg/mL (≈ 4.58 µM). In addition, the MIC in test [6] is more than 100 µg/mL; in test [7], more than 100 µg/mL; in test [8] it was more than 100 µg/mL; in test [9] it was 6.25 µg/mL (≈ 9.14 µM); in test [14] it was 50 µg/mL (≈ 73.1 µM); in [15] it was 50 µg/mL (≈ 73.1 µM). The MIC is 50 µg/mL (≈ 73.1 µM) in test [16], 12.5 µg/mL (≈ 18.3 µM) in test [10], more than 100 µg/mL in test [11] and more than 100 µg/mL in [12].
Turning to `CCCCCC[C@H]1OC(=O)CNC(=O)[C@H]([C@H](C)O)NC(=O)[C@H](CO)NC(=O)[C@H]([C@H](C)CC)NC(=O)[C@H](CC(C)C)N(C)C(=O)[C@@H]1C`, the MIC was more than 100 µg/mL in test [13]; 6.25 µg/mL (≈ 9.53 µM) in test [1]; 50 µg/mL (≈ 76.2 µM) in [2]; 12.5 µg/mL (≈ 19.1 µM) in test [3]; 12.5 µg/mL (≈ 19.1 µM) in [4]; 25 µg/mL (≈ 38.1 µM) in test [5]. Besides, the MIC in test [6] is more than 100 µg/mL; in test [7], more than 100 µg/mL; in test [8], more than 100 µg/mL; in test [9] it was 25 µg/mL (≈ 38.1 µM); in test [14], more than 100 µg/mL; in test [15], more than 100 µg/mL. Moreover, the MIC in test [16] was more than 100 µg/mL; in test [10], 100 µg/mL (≈ 152 µM); in test [11], more than 100 µg/mL; in test [12] it was more than 100 µg/mL.
Take `CCCCCC[C@H]1OC(=O)CNC(=O)[C@@H]([C@H](C)O)NC(=O)[C@H](CO)NC(=O)[C@H]([C@@H](C)CC)NC(=O)[C@H](CC(C)C)N(C)C(=O)[C@@H]1C`: the MIC was 6.25 µg/mL (≈ 9.53 µM) in [1]; 50 µg/mL (≈ 76.2 µM) in test [2]; 12.5 µg/mL (≈ 19.1 µM) in test [3]; 12.5 µg/mL (≈ 19.1 µM) in test [4]; 25 µg/mL (≈ 38.1 µM) in test [5]; more than 100 µg/mL in test [6]. In addition, the MIC was more than 100 µg/mL in test [7]; more than 100 µg/mL in test [8]; 50 µg/mL (≈ 76.2 µM) in test [9]; more than 100 µg/mL in test [10]; more than 100 µg/mL in [11]; more than 100 µg/mL in [12].
As to `CCCCCCCCCC[C@H]1OC(=O)CNC(=O)[C@H]([C@H](C)O)NC(=O)[C@H](CO)NC(=O)[C@H]([C@H](C)CC)NC(=O)[C@H](CC(C)C)N(C)C(=O)[C@@H]1C`, the MIC in [13] was found to be 12.5 µg/mL (≈ 17.6 µM); in test [1] it was 1.56 µg/mL (≈ 2.19 µM); in test [2] it was 3.13 µg/mL (≈ 4.4 µM); in test [3], 1.56 µg/mL (≈ 2.19 µM); in [4], 1.56 µg/mL (≈ 2.19 µM); in [5], 1.56 µg/mL (≈ 2.19 µM). Further, the MIC in test [6] was more than 100 µg/mL; in test [7] it was more than 100 µg/mL; in test [8], more than 100 µg/mL; in test [9], 3.13 µg/mL (≈ 4.4 µM); in test [14] it was 6.25 µg/mL (≈ 8.78 µM); in test [15], 6.25 µg/mL (≈ 8.78 µM). For the same compound, the MIC in test [16] was 12.5 µg/mL (≈ 17.6 µM); in test [10] it was 3.13 µg/mL (≈ 4.4 µM); in test [11], more than 100 µg/mL; in test [12], more than 100 µg/mL.
Take `CCCCCC[C@H]1OC(=O)CNC(=O)[C@H](CC)NC(=O)[C@H](CO)NC(=O)[C@H]([C@H](C)CC)NC(=O)[C@H](CC(C)C)N(C)C(=O)[C@@H]1C`: the MIC in test [1] is 12.5 µg/mL (≈ 19.5 µM); in [2] it was more than 100 µg/mL; in test [3] it was 25 µg/mL (≈ 39.1 µM); in test [4], 25 µg/mL (≈ 39.1 µM); in test [5], 50 µg/mL (≈ 78.1 µM); in test [6] it was more than 100 µg/mL. For the same compound, the MIC in test [7] was more than 100 µg/mL; in test [8], more than 100 µg/mL; in [9], 100 µg/mL (≈ 156 µM); in [10], more than 100 µg/mL; in test [11] it was more than 100 µg/mL; in test [12], more than 100 µg/mL.
For the compound `CCCCCC[C@H]1OC(=O)CNC(=O)[C@H]([C@H](C)O)NC(=O)[C@H](CO)NC(=O)[C@H]([C@H](C)CC)NC(=O)[C@H](CC(C)C)NC(=O)[C@@H]1C`, the MIC is 100 µg/mL (≈ 156 µM) in test [1]; more than 100 µg/mL in test [2]; more than 100 µg/mL in test [3]; more than 100 µg/mL in test [4]; more than 100 µg/mL in test [5]; more than 100 µg/mL in test [6]. The MIC in test [7], in test [8], in [9], in [10], in test [11] and in test [12] was more than 100 µg/mL each time.
